A selection: hits, their analogues and other compounds. The true share with any hit is near 9.8%.
Lmaj promast: inhibitors of Leishmania major promastigote growth; Leishmania major promastigotes, resazurin fluorescence viability; inhibition, % at 10 µM; 9% of 200,000 active; in the data active = inhibition above about 50%;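 note: promastigotes grown with compound for 44 hours at 28 °C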
PMI act: increases human mannose-6-phosphate isomerase activity | purified human PMI, coupled resazurin fluorescence, 20 min; stronger effect = higher value; 1 = vehicle control, 0 substrate-free wells | activation factor at 20 µM | 0.005% of 190,000 active | AID 1214;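 active = activation factor of 2 or more at 20 µM, relative to plate controls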
Target sequence (P34949 whole entry, looked up): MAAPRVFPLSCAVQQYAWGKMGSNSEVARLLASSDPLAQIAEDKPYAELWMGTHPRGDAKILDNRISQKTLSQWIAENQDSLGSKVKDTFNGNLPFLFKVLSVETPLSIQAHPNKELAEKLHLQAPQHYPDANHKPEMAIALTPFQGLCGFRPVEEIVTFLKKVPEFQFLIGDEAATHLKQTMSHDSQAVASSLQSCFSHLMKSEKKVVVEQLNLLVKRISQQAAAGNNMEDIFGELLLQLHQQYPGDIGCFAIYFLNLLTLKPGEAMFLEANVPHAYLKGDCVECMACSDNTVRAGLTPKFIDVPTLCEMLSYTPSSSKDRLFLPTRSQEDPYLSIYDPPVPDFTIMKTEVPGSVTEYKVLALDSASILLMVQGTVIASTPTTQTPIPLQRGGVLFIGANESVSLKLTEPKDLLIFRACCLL
Rad51 HR inh: blocks human Rad51 in homologous recombination | Q06609 | 0.085% of 200,000 active | hRad51 DNA strand exchange, fluorescence dequenching | inhibition, % at 10 µM;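 active = inhibition above 40% at the single screening dose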;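 note: 0% = DMSO control wells and 100% = blanks with heterologous ssDNA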
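System: human Rad51 nucleoprotein filaments preassembled on unlabelled ssDNA. Reagent: labelled 47-mer dsDNA for strand exchange. Schedule: 30-min compound preincubation and 15-min exchange, both room temperature. Measured by: FRET fluorescence dequenching, excitation 485 nm, emission 520 nm. Read-out: Fluorescence-based percent inhibition, control- and blank-normalised. Benchmarks: plate controls and plate blanks.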
PMI act satM6P: increases human PMI activity with near-saturating mannose 6-phosphate | P34949 | coupled PMI enzyme assay, resazurin fluorescence, 20 min; stronger effect = higher value; 1 = untreated enzyme, 0 = substrate-free blank | activation factor at 20 µM | 0.34% of 190,000 active;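 active = activation factor of 2 or more at 20 µM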
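Technique: Diaphorase-driven resazurin-to-resorufin fluorescence, excitation 544, emission 590 nm | Assay system: Human PMI in coupled enzyme assay | Times: Enzyme reaction with compound 20 min at room temperature | Medium: HEPES-buffered pH 7.4 with magnesium and detergent | Reagent: Mannose-6-phosphate 1.0 mM (near-saturating) plus 0.22 mM NADP+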
Calpain2 inh: blocks pig calpain II enzyme activity. 0.37% of 220,000 active. purified calpain II, fluorogenic peptide substrate, 30 min. AID 1236. inhibition, % at 16 µM;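 active = inhibition above about 50%, limit read from the data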
WT yeast gro inh: growth inhibition of WT yeast, mitochondrial fusion screen | 2.1% of 190,000 active | inhibition, % at 10 µM | mitochondrial fusion phenotypic screen, WT strain; in the data active = inhibition above about 58%; tested in S. cerevisiae
Starred values were filed as active, the others as inactive; i = inactive; · = not tested or not shown.

SMILES	Lmaj promast	PMI act	Rad51 HR inh	PMI act satM6P	Calpain2 inh	WT yeast gro inh
O=C(NC1CCCC1)C(c1ccncc1)N(Cc1ccccc1)C(=O)c1ccc(-c2ccccc2)[nH]1 (stereo not drawn)	97*	0.8	-7	1	-80	12
O=C(CCCCCNc1nc(=S)[nH]c2ccccc12)N1CCN(c2ccccn2)CC1	57*	0.9	0	0.9	9	3
Cc1cccc(-n2c(SCC(=O)NCc3ccco3)nc3ccccc3c2=O)c1	47	0.9	-5	0.9	1	-7
O=C(c1c(F)c(F)c(F)c(F)c1F)N(Cc1ccccc1)Cc1ccccc1	8	1	-4	1	11	66*
Cc1cccc(N2CCN(C(=S)Nc3ccc4nc(N5CCN(C)CC5)cc(C)c4c3)CC2C)c1 (stereo not drawn)	98*	0.9	6	0.8	-27	6
COc1ccc2c(c1)CCc1c(C(=O)N3CCCCCC3)noc1-2	3	0.8	4	0.7	14	-3
O=C(CSC(=S)N1CCCC1)c1cc(Br)cc(Br)c1O	95*	0.7	15	1.1	-23	11
O=C1/C(=C/c2ccc([N+](=O)[O-])cc2)C=C(c2ccccc2)N1c1ccc(O)cc1	100*	0.8	1	0.8	6	51
COc1cccc(-c2cc(C(F)(F)F)n3nc(C(=O)N4CCCCC4c4cccnc4)cc3n2)c1 (stereo not drawn)	89*	0.9	31	0.9	-37	27
Oc1c(N=NC(=S)Nc2ccccc2F)c2ccccc2n1Cc1ccccc1Cl	84*	0.9	-47	1	-35	5
CNC(=S)NCCc1c[nH]c2ccc(OC)cc12	-5	1	2	1	-13	-13
Cc1cc(C(=O)CN2C(=O)NC3(CCCc4ccccc43)C2=O)c(C)n1Cc1ccco1 (stereo not drawn)	8	0.8	2	0.9	-53	-5
COC(=O)c1c(C)oc(C)c1S(=O)(=O)NCc1ccco1	·	·	18	·	0	·
COc1ccc(-c2c[n+]3c(n2-c2ccccc2)CCCCC3)cc1	99*	1	-17	1	21	-1
Cc1ccc(S(=O)(=O)Nc2ccc(-c3nc4cc(NS(=O)(=O)c5ccc(C)cc5)ccc4o3)cc2)cc1	98*	1.1	-2	1	i	-4
CCOC(=O)Cn1nc(-c2ccccc2)c2ccccc2c1=O	-5	1	1	1	13	·
CN1CCN(C(=O)/C(=C/c2cccs2)NC(=O)c2ccco2)CC1	-8	1	-2	1	8	32
CCOC(=O)c1sc(NC(=O)CSc2n[nH]c(-c3ccc(Cl)cc3Cl)n2)c(C#N)c1C	-13	0.7	-2	0.7	-63	58*
CC1=CN2C(=N)/C(=C\c3cn(CCCOc4ccccc4)c4ccccc34)C(=O)N=C2S1	5	1	-10	1.1	-1	7
O=c1cnn(-c2ccc(Cl)cc2Cl)c(-c2ccccc2)c1	92*	1	·	1	3	8
O=S(=O)(c1ccccc1)c1nc(NCc2cccnc2)sc1Cl	-3	1.1	7	1.1	-3	5
CCC/C(O)=C1\C(=O)CC(c2ccccc2)CC1=NCCc1c(C)[nH]c2ccc(C)cc12 (stereo not drawn)	58*	1	2	1	28	16
COc1ccc(CC(=O)NNC(=O)CSc2nc(C)c(C)c(=O)[nH]2)cc1	-2	1	23	1	-15	6
COc1ccc(NC(=O)CN2CCC(NC(=O)C3CCCCC3)CC2)cc1	70*	0.9	-2	1	-4	33
Cc1ccc(NC2=C/C(=N\S(=O)(=O)c3cccs3)c3ccccc3C2=O)c(C)c1	101*	1	8	0.5	-16	96*
SMILES	Lmaj promast	PMI act	Rad51 HR inh	PMI act satM6P	Calpain2 inh	WT yeast gro inh
CS(=O)(=O)N(CC(=O)Nc1cc(Cl)ccc1Cl)c1ccccc1Cl	28	1	-2	1	-4	12
Cc1ccccc1N(CC(=O)Nc1ccccc1C(=O)NCc1ccco1)S(=O)(=O)c1ccccc1	11	1.1	-1	1.2	-9	-21
Cn1c(=O)c(NC2CCCCC2)c2c3c(cccc31)C(=O)c1ccccc1-2	13	0.8	i	0.9	-44	59*
CCOC(=O)C1(CCOc2ccccc2)CCN(Cc2ccc3c(c2)OCCO3)CC1	86*	0.9	-4	0.9	35	29
O=C(C1CCN(c2nnc(-n3cccc3)s2)CC1)N1CCN(Cc2ccc3c(c2)OCO3)CC1	-7	0.9	1	1	-45	2
COc1ccccc1NC(=S)N(Cc1ccco1)Cc1cc2cc(C)c(C)cc2[nH]c1=O	37	0.8	·	0.9	-20	9
S=c1[nH]nc([C@@H]2C[C@H]2c2ccccc2)n1-c1ccccc1Cl	·	·	-3	·	-10	·
CC(=O)c1ccc(N=Nc2ccc(C)cc2)cc1	7	1.2	-4	1.1	-3	10
CCc1cc2c(cc3c(=O)n(CC(=O)NCCCN4CC(C)CC(C)C4)ncn32)s1 (stereo not drawn)	84*	1	-2	0.9	-10	10
O=C(CCC1CCCN(C(=O)c2ccsc2)C1)N1CCN(c2ccccn2)CC1 (stereo not drawn)	·	·	·	·	-9	·
CCCc1nc(NCc2ccccn2)c2nnn(Cc3ccccc3F)c2n1	5	0.9	·	1	2	0
COc1cccc(/C=N/NC(=O)C(=O)NCc2cccnc2)c1OC	-6	1	-1	1	-28	5
Nc1cc(N)nc(SCC(=O)N2CCc3ccccc32)n1	0	1	0	1	3	99*
CC(C)CNc1nc(SCC(=O)Nc2ccccc2)nc(N2CCOCC2)n1	0	1	6	1	-9	-22
CC1CN(CC(=O)NN=C(c2ccccc2)c2ccccc2)CC(C)O1 (stereo not drawn)	1	1	·	1	-13	6
O=C(C1=C[C@@H]2[C@H]3C(=O)N(c4cccc(Cl)c4)C(=O)[C@H]3[C@@H](C(=O)c3ccc(Cl)cc3)N2C=C1)c1ccccc1	-4	1.5	-14	2.2*	-51	13
CCN(CC)S(=O)(=O)c1cnccc1N1CCN(c2cccc(Cl)c2)CC1	100*	0.9	·	0.9	-4	58*
Oc1ccc(N=Cc2ccc(O)c(O)c2)cc1	100*	0.6	1	0.5	10	7
CSC1=NCCN1C(=O)C12CC3CC(CC(C3)C1)C2	51*	1	-3	0.9	-2	7
O=C(Cc1ccccc1)NC(NNc1ccccc1)(C(F)(F)F)C(F)(F)F	-5	1.7	-3	2.5*	-15	-3
Cc1cccc(C)c1N(CC(=O)Nc1cc(Cl)ccc1Oc1ccccc1)S(C)(=O)=O	10	0.8	-7	0.8	52*	25
CCn1c(SCc2ccc(C)cc2)nnc1C1CCN(S(=O)(=O)c2ccc(OC)cc2)CC1	5	0.9	-2	0.9	3	-17
CC1CC(C)(C)NC(=S)N1CC(=O)NCc1ccc(Cl)cc1 (stereo not drawn)	-6	0.8	-4	1	16	-3
COc1ccc(/C=N/n2cnc3c([nH]c4ccccc43)c2=O)cc1COc1ccccn1	7	1.1	0	1.1	-85	10
O=C(NCC(c1cccnc1)N1CCN(c2ccccc2)CC1)C1CCCCC1 (stereo not drawn)	74*	1	9	0.9	1	9
Brc1ccc(C2=Nn3c(nnc3-c3n[nH]c4c3CCC4)SC2)cc1	59*	0.9	-1	1	-18	-5

Assay outcomes as filed in PubChem.
